Reference: ChEMBL document CHEMBL1126928, “N-(1-arylpropionyl)-4-aryltetrahydropyridines, a new class of high-affinity selective sigma receptor ligands” (J Med Chem, 1993)
pIC50: −log10 of the molar value.

Tests used:
[1] = biological target: T1, D(2) dopamine receptor (Bos taurus, UniProt P20288); assay: Binding affinity against Dopamine receptor D2 in bovine striatal homogenate using 200 pM [3H]- spiperone and 250 nM unlabeled ketanserin
How it was run: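 Bovine striatal homogenate, run like the σ assay, with 200 pM [³H]spiperone (21.2 Ci/mmol). Incubation buffer pH 7.40 containing 250 nM ketanserin to block 5-HT2 binding. Measured by filtration and scintillation counting. Results given as IC50.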

[2] = biological target: D(1A) dopamine receptor (Rattus norvegicus) (UniProt P18901); assay: Binding affinity for dopamine receptor D1 in rat striatal membranes using 500 pM [3H]- SCH 23390 radioligand; assay type: cell membranes; settings: Striatum; Membrane
Chain of D(1A) dopamine receptor (Rattus norvegicus) (P18901 whole entry): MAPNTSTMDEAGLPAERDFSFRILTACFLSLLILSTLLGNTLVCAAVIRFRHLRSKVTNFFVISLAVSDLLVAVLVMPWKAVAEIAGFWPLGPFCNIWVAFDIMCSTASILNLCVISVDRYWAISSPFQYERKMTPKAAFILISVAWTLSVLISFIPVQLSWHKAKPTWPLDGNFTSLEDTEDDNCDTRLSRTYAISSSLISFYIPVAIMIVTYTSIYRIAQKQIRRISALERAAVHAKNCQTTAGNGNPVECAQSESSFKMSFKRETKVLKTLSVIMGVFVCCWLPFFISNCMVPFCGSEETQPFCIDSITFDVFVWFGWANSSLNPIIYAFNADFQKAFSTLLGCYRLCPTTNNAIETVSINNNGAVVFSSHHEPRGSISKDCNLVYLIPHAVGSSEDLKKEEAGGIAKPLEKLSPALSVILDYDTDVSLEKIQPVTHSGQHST
How it was run: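 Test compound at 10^-5 M, reported as percent inhibition of 500 pM [3H]SCH 23390 binding to rat striatal membranes. Nonspecific binding defined with 100 nM unlabeled SCH 23390.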

[3] = biological target: Glutamate receptor ionotropic, NMDA 2C (Rattus norvegicus) (UniProt Q00961); assay: Binding affinity for Phencyclidine receptor (1 uM) using 2 nM [3H]- TCP radioligand.
Chain of Glutamate receptor ionotropic, NMDA 2C (Rattus norvegicus) (Q00961 20-1237 limits assumed): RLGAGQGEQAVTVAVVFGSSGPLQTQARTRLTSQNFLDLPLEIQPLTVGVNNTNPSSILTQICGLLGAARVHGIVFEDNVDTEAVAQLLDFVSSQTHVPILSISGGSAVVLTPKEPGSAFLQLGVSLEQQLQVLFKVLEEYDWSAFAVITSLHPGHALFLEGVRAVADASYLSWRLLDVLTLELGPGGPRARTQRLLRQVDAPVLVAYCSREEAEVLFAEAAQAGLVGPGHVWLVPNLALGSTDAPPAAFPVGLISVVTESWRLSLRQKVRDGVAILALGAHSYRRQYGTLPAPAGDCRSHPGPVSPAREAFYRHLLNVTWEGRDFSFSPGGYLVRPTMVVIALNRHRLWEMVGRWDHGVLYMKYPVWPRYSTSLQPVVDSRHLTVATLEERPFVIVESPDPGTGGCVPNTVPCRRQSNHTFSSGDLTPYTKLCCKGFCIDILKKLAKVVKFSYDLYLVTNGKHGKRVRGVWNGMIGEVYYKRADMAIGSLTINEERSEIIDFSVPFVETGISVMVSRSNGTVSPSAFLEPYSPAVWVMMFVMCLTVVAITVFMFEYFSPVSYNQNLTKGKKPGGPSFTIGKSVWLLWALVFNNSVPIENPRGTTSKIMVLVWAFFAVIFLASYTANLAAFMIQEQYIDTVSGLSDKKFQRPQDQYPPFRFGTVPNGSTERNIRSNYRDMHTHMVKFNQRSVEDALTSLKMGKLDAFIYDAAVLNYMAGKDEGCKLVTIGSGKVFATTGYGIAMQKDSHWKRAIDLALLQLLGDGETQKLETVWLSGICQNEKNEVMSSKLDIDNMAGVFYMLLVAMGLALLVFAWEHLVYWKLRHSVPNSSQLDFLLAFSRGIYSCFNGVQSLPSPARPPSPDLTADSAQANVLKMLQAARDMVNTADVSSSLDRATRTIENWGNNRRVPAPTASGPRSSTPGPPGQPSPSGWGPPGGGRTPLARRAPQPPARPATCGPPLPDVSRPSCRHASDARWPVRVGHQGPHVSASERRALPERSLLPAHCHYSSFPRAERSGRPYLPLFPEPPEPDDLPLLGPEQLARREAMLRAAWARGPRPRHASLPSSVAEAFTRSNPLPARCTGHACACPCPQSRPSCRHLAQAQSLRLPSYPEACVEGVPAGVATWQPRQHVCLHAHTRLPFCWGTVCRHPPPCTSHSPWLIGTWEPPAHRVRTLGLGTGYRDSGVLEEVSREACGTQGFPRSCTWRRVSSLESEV
How it was run: (§1)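 Test compound at 10^-5 M, reported as percent inhibition of 2 nM [3H]TCP binding. Binding defined with 1 μM PCP.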

[4] = biological target: T2, Serotonin 1 (5-HT1) receptor (Rattus norvegicus) (UniProt P28564+P30940+P19327+P28565); assay: Percent inhibition of binding of 3.0 nM [3H]5-HT to 5-hydroxytryptamine 1 receptor in rat caudate membranes at 10 e -5 M.; assay type: cell membranes; settings: Membrane
How it was run: (§2)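 Rat caudate membranes incubated with 3.0 nM [3H]-5-HT binoxalate. Percent inhibition recorded at 10^-5 M test compound, with nonspecific binding set with 10 μM unlabeled 5-HT.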

[5] = biological target: T3, Serotonin 2 (5-HT2) receptor (Rattus norvegicus) (UniProt P30994+P08909+P14842); assay: Percent inhibition of binding of 1.0 nM [3H]-ketanserin to 5-hydroxytryptamine 2 receptor in rat cortical membranes at 10 e-5 M.; assay type: cell membranes; settings: Membrane
T3 sequence (P08909 whole entry, looked up): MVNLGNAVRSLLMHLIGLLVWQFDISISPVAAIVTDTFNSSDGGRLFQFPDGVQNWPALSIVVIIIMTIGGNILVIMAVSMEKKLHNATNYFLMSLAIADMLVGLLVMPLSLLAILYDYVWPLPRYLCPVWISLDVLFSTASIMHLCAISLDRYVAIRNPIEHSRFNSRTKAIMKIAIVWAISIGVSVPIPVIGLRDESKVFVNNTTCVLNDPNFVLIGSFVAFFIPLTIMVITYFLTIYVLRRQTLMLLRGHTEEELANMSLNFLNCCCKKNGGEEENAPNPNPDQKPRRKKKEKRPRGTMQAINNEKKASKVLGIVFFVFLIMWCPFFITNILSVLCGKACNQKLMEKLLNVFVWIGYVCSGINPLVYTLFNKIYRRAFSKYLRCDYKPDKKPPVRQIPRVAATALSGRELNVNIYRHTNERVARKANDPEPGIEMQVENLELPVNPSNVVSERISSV
T3 sequence (P14842 whole entry, looked up): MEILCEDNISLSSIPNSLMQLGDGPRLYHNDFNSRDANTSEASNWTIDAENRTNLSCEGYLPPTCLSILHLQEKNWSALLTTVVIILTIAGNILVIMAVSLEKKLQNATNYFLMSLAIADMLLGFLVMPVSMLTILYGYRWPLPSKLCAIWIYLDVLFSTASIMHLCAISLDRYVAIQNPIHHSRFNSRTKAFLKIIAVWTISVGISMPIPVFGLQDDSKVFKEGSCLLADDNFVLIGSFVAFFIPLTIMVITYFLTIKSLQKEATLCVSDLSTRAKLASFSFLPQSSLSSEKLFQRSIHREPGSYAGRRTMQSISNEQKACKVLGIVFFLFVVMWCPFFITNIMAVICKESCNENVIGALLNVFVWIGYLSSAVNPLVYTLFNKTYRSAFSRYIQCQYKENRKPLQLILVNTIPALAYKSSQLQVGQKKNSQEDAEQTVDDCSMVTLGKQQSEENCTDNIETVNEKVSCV
T3 sequence (P30994 whole entry, looked up): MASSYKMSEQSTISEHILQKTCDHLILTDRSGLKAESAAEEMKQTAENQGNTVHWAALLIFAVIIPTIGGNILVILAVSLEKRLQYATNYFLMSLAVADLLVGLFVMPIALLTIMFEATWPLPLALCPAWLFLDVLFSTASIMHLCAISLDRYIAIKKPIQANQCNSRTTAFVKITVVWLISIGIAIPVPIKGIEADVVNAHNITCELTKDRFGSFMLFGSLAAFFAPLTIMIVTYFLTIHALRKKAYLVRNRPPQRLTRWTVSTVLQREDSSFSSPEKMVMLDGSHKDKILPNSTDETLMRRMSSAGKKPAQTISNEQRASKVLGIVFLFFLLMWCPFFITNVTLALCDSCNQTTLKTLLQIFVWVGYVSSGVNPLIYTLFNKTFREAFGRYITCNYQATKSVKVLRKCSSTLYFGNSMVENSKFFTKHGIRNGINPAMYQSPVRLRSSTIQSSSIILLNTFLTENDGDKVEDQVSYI
How it was run: (§3)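 1.0 nM [3H]ketanserin bound to rat cortical membranes. Percent inhibition measured at 10^-5 M test compound, with nonspecific binding defined by 10 μM methysergide.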

[6] = biological target: T3, Serotonin 2 (5-HT2) receptor (Rattus norvegicus); assay: Percent inhibition of binding of 1.0 nM [3H]ketanserin to 5-hydroxytryptamine 2 receptor in rat cortical membranes at 10 e -5 M; assay type: cell membranes; settings: Membrane; how it was run: as §3
[7] = biological target: T2, Serotonin 1 (5-HT1) receptor (Rattus norvegicus); assay: Percent inhibition of binding of 3.0 nM [3H]5-HT to 5-hydroxytryptamine 1 receptor in rat caudate membranes at 10 e -5 M; assay type: cell membranes; settings: Membrane; how it was run: as §2
[8] = biological target: Glutamate receptor ionotropic, NMDA 2C (Rattus norvegicus) (UniProt Q00961); assay: Binding affinity for Phencyclidine receptor (1 uM) using 2 nM [3H]- TCP radioligand; how it was run: as §1
[9] = species on record: Rattus norvegicus; assay: Binding affinity against Phencyclidine receptor (1 uM) using 2 nM [3H]- TCP radioligand; how it was run: as §1
[10] = biological target: T1, D(2) dopamine receptor; assay: Inhibition of binding against Dopamine receptor D2 in bovine striatal homogenate using 200 pM [3H]- spiperone and 250 nM unlabeled ketanserin

T1 sequence (P20288 whole entry): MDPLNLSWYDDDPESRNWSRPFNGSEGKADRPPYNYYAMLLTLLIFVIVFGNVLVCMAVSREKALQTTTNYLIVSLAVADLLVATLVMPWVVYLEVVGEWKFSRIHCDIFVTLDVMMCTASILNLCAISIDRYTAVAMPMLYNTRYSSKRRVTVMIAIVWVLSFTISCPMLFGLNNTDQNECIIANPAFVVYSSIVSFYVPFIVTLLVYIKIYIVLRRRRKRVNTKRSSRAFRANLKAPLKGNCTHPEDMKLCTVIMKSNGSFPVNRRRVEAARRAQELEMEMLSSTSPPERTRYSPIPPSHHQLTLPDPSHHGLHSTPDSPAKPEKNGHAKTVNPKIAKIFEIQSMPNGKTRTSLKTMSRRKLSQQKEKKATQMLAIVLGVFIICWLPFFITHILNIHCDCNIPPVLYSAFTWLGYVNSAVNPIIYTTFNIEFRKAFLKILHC

SMILES	pIC50 [1]	further results
C1=C(c2ccccc2)CCNC1	< 5.30	
O=C(CCN1CC=C(c2ccc(Cl)cc2)CC1)c1ccccc1	< 5.30	Binding affinity [2]: 19; Binding affinity [3]: 0; inhibition [4]: 72.4%; inhibition [5]: 96.9%
O=C(CCN1CC=C(c2ccc(Cl)cc2)CC1)c1ccc(Cl)cc1	< 5.30	Binding affinity [2]: 31.6; inhibition [6]: 84%; inhibition [7]: 49.5%; Binding affinity [8]: 5.8
COc1ccc(C(=O)CCN2CC=C(c3ccc(Cl)cc3)CC2)cc1OC	< 5.30	
O=C(CCN1CC=C(c2ccc(Cl)cc2)CC1)c1ccc2c(c1)OCO2	< 5.30	
O=C(CCN1CC=C(c2ccc(F)cc2)CC1)c1ccc(Cl)cc1	< 4.82	
Clc1ccc(C2=CCNCC2)cc1	< 5.30	
O=C(CCN1CC=C(c2ccc(F)cc2)CC1)c1ccc(Br)cc1	< 4.89	
CCCN(CCC)CCC(=O)c1ccccc1	< 5.30	
CN(C)CCC(=O)c1ccccc1	< 5.30	
c1ccc(CCCCN2CCC(c3ccccc3)CC2)cc1	6.47	
O=C(CCN1CC=C(c2ccc(Cl)cc2)CC1)c1ccc(F)cc1	< 5.30	
O=C(CCN1CC=C(c2ccc(Cl)cc2)CC1)c1ccc(F)c(F)c1	< 5.30	
O=C(CCN1CC=C(c2ccc(Cl)cc2)CC1)c1ccc(Br)cc1	< 5.30	
CCN(CC)CCC(=O)c1ccccc1	< 5.30	
O=C(CCN1CC=C(c2ccc(Cl)cc2)CC1)c1ccccc1F	< 5.30	
O=C(CCN1CC=C(c2ccc(F)cc2)CC1)c1ccccc1	< 5.30	inhibition [2]: 23.9%; inhibition [9]: 0%; inhibition [6]: 94.8%; inhibition [7]: 64.5%
N#Cc1ccc(C(=O)CC2CCN(CC3CC3)CC2)cc1		pIC50 [10]: < 6.00
O=C(CCN1CC=C(c2ccc(F)cc2)CC1)c1ccc(F)cc1	< 5.00	
O=C(CCN1CC=C(c2ccc(Cl)cc2)CC1)c1ccc(Cl)c(Cl)c1	< 5.30	
O=C(CCN1CC=C(c2ccccc2)CC1)c1ccccc1	< 5.30	
O=C(CCN1CCC(c2ccccc2)CC1)c1ccccc1	< 5.30	
